Activity calls are given as the source filed them. No cut-off for these calls is given here.
Legend:
[1] = biological target: Albumin (Homo sapiens, UniProt P02768); assay: Binding affinity to HSA assessed as change in enthalpy by isothermal titration calorimetry
[2] = biological target: T1, Prostaglandin G/H synthase 2 (Homo sapiens) (UniProt P35354)
T1 sequence (whole entry): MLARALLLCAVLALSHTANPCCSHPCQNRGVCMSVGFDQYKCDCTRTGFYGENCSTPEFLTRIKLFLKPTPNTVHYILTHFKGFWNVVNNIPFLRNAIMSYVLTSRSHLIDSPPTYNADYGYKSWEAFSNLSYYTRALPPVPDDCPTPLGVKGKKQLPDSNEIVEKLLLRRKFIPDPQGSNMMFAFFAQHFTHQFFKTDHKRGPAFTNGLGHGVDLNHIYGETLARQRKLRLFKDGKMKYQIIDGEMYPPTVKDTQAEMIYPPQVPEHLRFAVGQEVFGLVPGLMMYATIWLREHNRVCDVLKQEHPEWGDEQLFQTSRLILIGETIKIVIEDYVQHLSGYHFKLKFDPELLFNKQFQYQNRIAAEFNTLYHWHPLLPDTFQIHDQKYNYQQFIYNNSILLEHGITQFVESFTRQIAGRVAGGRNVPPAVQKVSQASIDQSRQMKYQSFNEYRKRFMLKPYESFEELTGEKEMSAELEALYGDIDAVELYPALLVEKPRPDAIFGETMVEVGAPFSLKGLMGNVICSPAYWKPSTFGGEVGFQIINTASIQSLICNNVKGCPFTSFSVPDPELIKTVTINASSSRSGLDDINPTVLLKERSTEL

[3] = biological target: T2, Prostaglandin G/H synthase 1 (Ovis aries, UniProt P05979); assay: Inhibition of ovine COX-1 using arachidonic acid as substrate preincubated for 10 mins followed by substrate addition and measured after 2 mins by EIA
T2 sequence (P05979 whole entry): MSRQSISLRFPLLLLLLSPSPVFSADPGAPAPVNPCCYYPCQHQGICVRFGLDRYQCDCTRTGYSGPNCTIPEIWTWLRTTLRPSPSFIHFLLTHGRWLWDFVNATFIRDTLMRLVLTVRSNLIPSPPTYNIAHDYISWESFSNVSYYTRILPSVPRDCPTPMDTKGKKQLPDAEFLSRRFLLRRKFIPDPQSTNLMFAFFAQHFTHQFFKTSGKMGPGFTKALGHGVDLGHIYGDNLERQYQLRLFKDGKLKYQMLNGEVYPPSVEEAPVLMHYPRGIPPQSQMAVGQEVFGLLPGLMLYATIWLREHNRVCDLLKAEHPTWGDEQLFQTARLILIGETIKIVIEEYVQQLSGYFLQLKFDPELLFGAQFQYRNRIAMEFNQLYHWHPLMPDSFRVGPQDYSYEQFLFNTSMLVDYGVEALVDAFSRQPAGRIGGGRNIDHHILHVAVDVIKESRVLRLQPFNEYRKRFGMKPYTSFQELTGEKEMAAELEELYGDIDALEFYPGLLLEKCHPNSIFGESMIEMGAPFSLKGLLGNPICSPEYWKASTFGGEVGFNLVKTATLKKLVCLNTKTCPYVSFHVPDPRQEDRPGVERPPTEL
Summary of the method: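 COX-1 EIA run at 10⁻⁴–10⁻⁸ M in triplicate. Enzyme with heme in reaction buffer plus inhibitor, incubated 10 min at 37 °C. Boiled (3 min) enzyme served as background. Prostaglandin output quantified to give IC50.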

[4] = test system: Glycine max
[5] = test system: Mus musculus; assay: Antiinflammatory activity in Swiss albino mouse model of carrageenan-induced paw edema assessed as reduction in paw thickness at 5 mg/kg, administered 30 mins prior to carrageenan challenge and measured upto 360 mins relative to control; type: functional; parameters: scale not given: the % may be the effect or the level left; details: time 390 min, 6.5 h
Summary of the method: (§1)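 100 μL freshly prepared 1% carrageenan injected into the subplantar hind paw, with indomethacin (10 mg/kg) or test compound given 30 min before. Dose–response arm used 0.5, 2.5, 5, 10, 20 mg/kg. Six animals per group. Paw thickness (mm) read at 15, 30, 60, 120, 180, 240, 300, 360 min. Result expressed as % decrease versus control.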

[6] = AUC (0 to t) in Swiss albino mouse at 10 mg/kg, ip measured upto 24 hrs by LC-MS analysis; type: ADME, organism-based; parameters: route intraperitoneal, dose 10 mg/kg, time <=24; details: in vivo
Summary of the method: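 Swiss albino mice (25−35 g), either sex, 10 groups of three. 10 mg/kg suspended in 0.1% CMC, given i.p. Ketamine anaesthesia (50 mg/kg i.p.). Jugular vein blood taken at 30, 45, 60 min and 2, 3, 4, 6, 8, 11, 24 h into heparinised tubes, triplicate samples per time point.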

[7] = Inhibition of soybean LOX using arachidonic acid as substrate incubated for 5 mins; parameters: species or system Glycine max
Summary of the method: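 Soybean lipoxygenase in assay buffer, compounds at 10⁻⁴–10⁻⁸ M from DMSO stocks, triplicate. Reaction started with arachidonic acid and shaken 5 min. Chromogen added, shaken 5 min more, absorbance read at 490 nm. Blanks were buffer + AA. % inhibition computed with chromogen extinction coefficient 9.47 mM⁻¹.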

[8] = test system: Glycine max; assay: Binding affinity to soybean 5-LOX assessed as change in entropy by isothermal titration calorimetry
Summary of the method: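 ITC at 25 °C in 0.1 M Tris buffer. Ligand at 100 μM in DMSO:Tris (1:9) titrated from a syringe stirred at 500 rpm into enzyme in the sample cell, 120 s spacing. 40 × 1 μL injections, except COX-1 at 20 × 2 μL. Buffer-only control titrations were subtracted.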

[9] = test system: Mus musculus; assay: Analgesic activity in Swiss albino mouse assessed as inhibition of acetic acid-induced writhing at 5 mg/kg, ip preincubated for 30 mins with L-arginine followed by compound addition for 30 mins prior to acetic acid challenge and measured after 30 mins; type: functional, organism-based; details: time 60.0 min
[10] = test system: Mus musculus; assay: Analgesic activity in Swiss albino mouse assessed as inhibition of acetic acid-induced writhing at 5 mg/kg, ip preincubated for 30 mins with substance P followed by compound addition for 30 mins prior to acetic acid challenge and measured after 30 mins; type: functional, organism-based; details: time 60.0 min
[11] = test system: Mus musculus; assay: Sedative activity in Swiss albino mouse at 300 mg/kg, po after 2 hrs; type: ADME, organism-based; details: in vivo
Summary of the method: (§2)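 Acute oral toxicity in Swiss albino mice fasted 4 h, three per group, vehicle control group alongside. Single 300 mg/kg oral dose, continuous observation for 4 h, then periodic checks over 14 days.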

[12] = test system: Mus musculus; assay: Sedative activity in Swiss albino mouse at 300 mg/kg, po after 1 hr; type: ADME, organism-based; details: in vivo; summary of the method: as §2
[13] = biological target: Prostaglandin G/H synthase 1 (Homo sapiens) (UniProt P23219); assay: Inhibition of COX1 in human whole blood assessed as reduction in calcium ionophore-stimulated TXB2 production by ELISA; type: tissue-based
[14] = test system: Mus musculus; assay: Antiinflammatory activity against Swiss albino mouse assessed as reduction in carragenan-induced paw edema at 2.5 mg/kg treated 30 mins prior to carrageenan challenge and measured upto 360 mins relative to control; type: functional; parameters: scale not given: the % may be the effect or the level left; details: time 390 min, 6.5 h; summary of the method: as §1
[15] = biological target: T1, Prostaglandin G/H synthase 2 (Homo sapiens); remark: listed apart in the source
[16] = test system: Mus musculus; assay: Antiinflammatory activity against Swiss albino mouse assessed as reduction in carragenan-induced paw edema at 20 mg/kg treated 30 mins prior to carrageenan challenge and measured upto 360 mins relative to control; type: functional; parameters: scale not given: the % may be the effect or the level left; details: time 390 min, 6.5 h; summary of the method: as §1

Albumin, sequence (P02768 whole entry): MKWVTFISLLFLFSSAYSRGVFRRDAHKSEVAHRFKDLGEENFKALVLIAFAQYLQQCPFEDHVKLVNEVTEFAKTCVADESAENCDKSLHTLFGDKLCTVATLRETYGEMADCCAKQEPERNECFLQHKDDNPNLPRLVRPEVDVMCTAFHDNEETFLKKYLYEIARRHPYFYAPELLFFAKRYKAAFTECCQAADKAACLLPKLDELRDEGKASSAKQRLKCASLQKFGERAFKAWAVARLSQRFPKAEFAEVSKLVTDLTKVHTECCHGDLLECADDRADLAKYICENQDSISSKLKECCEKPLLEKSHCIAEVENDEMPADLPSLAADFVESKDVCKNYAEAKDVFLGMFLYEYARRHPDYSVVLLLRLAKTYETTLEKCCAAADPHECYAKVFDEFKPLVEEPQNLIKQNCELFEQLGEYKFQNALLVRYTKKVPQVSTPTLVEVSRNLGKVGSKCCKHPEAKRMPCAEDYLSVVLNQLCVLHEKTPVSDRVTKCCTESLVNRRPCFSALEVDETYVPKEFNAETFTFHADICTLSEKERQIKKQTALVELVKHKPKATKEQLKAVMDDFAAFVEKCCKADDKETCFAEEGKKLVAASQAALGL
Prostaglandin G/H synthase 1 (Homo sapiens), sequence (P23219 whole entry): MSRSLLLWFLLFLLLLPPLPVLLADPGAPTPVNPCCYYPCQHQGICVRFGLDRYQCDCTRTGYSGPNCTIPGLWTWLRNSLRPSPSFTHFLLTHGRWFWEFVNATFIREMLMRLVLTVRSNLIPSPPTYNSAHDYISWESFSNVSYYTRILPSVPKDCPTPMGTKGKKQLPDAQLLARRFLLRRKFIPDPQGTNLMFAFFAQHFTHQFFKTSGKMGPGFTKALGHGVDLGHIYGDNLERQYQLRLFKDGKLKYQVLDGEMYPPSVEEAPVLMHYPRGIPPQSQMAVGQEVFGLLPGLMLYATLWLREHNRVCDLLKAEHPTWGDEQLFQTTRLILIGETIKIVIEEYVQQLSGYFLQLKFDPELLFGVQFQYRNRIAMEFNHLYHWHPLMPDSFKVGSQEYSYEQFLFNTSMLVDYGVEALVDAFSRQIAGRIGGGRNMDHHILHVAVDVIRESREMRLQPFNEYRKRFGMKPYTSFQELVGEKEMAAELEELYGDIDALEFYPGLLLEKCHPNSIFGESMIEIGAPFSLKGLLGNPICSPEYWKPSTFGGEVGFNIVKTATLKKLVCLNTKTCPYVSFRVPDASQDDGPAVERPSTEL

deltaH [1]: -1100 kJ/mol | deltaH [2]: -43.7 kJ/mol | IC50 [3]: 0.3 µM | deltaG [4]: -29.3 kJ/mol | AUC(0-t) at 24 h [6]: 241 µg·h/mL | IC50 [7]: 0.007 µM | TdeltaS [8]: -12.5 kJ/mol | Activity [13]: 1.6 ng/mL | deltaG [15]: -33 kJ/mol
SMILES: O=C(O)Cn1nncc1CO[C@@H](C(=O)O)[C@@H](OCc1cnnn1CC(=O)O)C(=O)O
Activity [5]: 33% | Activity [9]: Active | Activity [10]: inactive | Activity [11]: Non-Toxic | Activity [12]: Toxic | Activity [14]: 5.4% | Activity [16]: 38.5%
